EBNA-1 inh: blocks EBNA-1 binding to DNA; actives 0.34% (n = 300,000); inhibition, % at 14.8 µM; EBNA-1 DNA binding, fluorescence polarization; AID 1950; in the data active = inhibition above about 28%
HCV NS3 hel inh: HCV NS3 helicase inhibition; NS3 helicase DNA unwinding, Cy5 molecular beacon fluorescence; inhibition, % at 10.9 µM; actives 0.56% (n = 290,000);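 active = inhibition above the mean of all tested compounds plus 3 SD, set per campaign, cut at about 35% in these data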;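 also: 0% = DMSO wells and 100% = thioflavine S control wells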
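Material: hepatitis C virus NS3 helicase domain fragment enzyme; measured by: Cy5 fluorescence, 0 and 60 min reads; control set: DMSO and thioflavine S; incubation: 60 min unwinding reaction at 25 °C after ATP addition; read-out basis: % inhibition from 60/0 min fluorescence ratio, DMSO 0%, thioflavine S 100%; repeats: singlicate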
ZTA counter: ZTA (EBV) inhibition in EBNA-1 counter-screen. ZTA-DNA binding, fluorescence polarization. AID 2234. actives 0.15% (n = 320,000). P03206. inhibition, % at 11 µM; in the data active = inhibition above about 33%
PABP polyA inh: PABP-poly(A) binding inhibition. P11940. PABP-poly(A) RNA binding, fluorescence polarization. inhibition, % at 35 µM. actives 1% (n = 290,000);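 also: calls also rest on retests at 20 µM and on dose response follow-up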
Target sequence (P11940 whole entry, looked up): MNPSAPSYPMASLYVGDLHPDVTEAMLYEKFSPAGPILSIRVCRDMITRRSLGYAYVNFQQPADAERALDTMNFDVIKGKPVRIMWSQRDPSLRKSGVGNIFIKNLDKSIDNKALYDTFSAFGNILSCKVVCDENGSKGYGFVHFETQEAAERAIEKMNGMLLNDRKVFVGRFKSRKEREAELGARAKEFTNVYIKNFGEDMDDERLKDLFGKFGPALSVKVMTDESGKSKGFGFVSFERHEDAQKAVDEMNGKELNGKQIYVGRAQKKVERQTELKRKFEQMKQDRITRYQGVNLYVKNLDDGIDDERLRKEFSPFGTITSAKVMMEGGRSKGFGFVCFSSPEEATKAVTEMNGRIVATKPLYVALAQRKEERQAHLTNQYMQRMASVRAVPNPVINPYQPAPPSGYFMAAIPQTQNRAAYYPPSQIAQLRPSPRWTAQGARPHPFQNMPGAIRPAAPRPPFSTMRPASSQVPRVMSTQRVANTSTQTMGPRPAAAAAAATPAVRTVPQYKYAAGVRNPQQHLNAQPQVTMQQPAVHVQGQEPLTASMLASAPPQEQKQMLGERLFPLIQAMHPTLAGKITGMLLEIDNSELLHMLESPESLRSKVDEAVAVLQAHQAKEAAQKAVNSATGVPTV
eIF4H inh: inhibitors of RNA binding by human eIF4H. Q15056. eIF4H fluorescence polarization binding assay. inhibition, % at 35 µM. actives 0.94% (n = 290,000). AID 2012;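 also: calls also rest on retests at 20 µM and on dose response follow-up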
PABP1 MLLE inh: inhibitors of microRNA-mediated deadenylation, human PABP1 MLLE binding | AID 588489 | actives 0.36% (n = 360,000) | GST-MLLE / FITC-PAM2 fluorescence polarization | inhibition, % at 20 µM; in the data active = inhibition above about 35%, passing the limit was not always enough;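 also: plate controls were DMSO wells with GST-MLLE for no effect and wells lacking GST-MLLE protein for full effect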
NS3 hel confirm: HCV NS3 helicase inhibition, confirmation assay; shares compounds with HCV NS3 hel inh; inhibition, % at 10.9 µM; actives 31% (n = 1,600); NS3 helicase DNA unwinding, Cy5 molecular beacon fluorescence;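 active = inhibition above the mean of all tested compounds plus 3 SD, cutoff set per campaign, cut at about 36% in these data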
DNA FID counter: intercalator displacement, NS3 helicase counter-screen; shares compounds with HCV NS3 hel inh; DNA fluorescent intercalator displacement, fluorescence; inhibition, % at 7.9 µM; actives 4% (n = 1,600); in the data active = inhibition above about 37%;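 also: 0% = vehicle and 100% = reference compound; higher means more displacement of ethidium bromide from the DNA hairpin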
FID counter DR: displaces fluorescent intercalator from DNA, HCV helicase counter-screen; shares compounds with HCV NS3 hel inh; fluorescent intercalator displacement from DNA, fluorescence; IC50, µM; 120 tested, under 10 active; AID 2172
EBNA-1 inh conf: EBNA-1 (EBV) inhibition, confirmation | shares compounds with EBNA-1 inh | AID 2292 | inhibition, % at 14.8 µM | Recombinant EBNA-1 DBD, Cy5-DNA fluorescence polarization | actives 35% (n = 830);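 active = mean inhibition across replicates above a set limit taken from the earlier primary screen, cut at about 28% in these data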;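 also: plate controls were EBNA-1 protein with DMSO for no effect and wells lacking EBNA-1 for full effect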
ZTA counter trip: ZTA (EBV) inhibition, triplicate counter-screen | shares compounds with EBNA-1 inh | Zta-ZRE DNA binding, Cy5 fluorescence polarization | inhibition, % at 11.1 µM | 830 tested, under 10 active;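 active = mean inhibition over triplicates above a set limit taken from the primary EBNA-1 screen, cut at about 37% in these data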;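 also: purified full length Zta protein with Cy5 labeled ZRE DNA probe; 0% = Zta with DMSO and 100% = wells lacking Zta protein; inhibitors lower polarization by freeing the labeled DNA probe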
Zta DNA confirm: confirmation of Epstein-Barr virus ZTA DNA binding inhibitors | shares compounds with ZTA counter | Zta-ZRE DNA binding, fluorescence polarization | inhibition, % at 11.1 µM | actives 30% (n = 320);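 active = mean inhibition across triplicate runs above the hit threshold derived for the original primary screen, cut at about 33% in these data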;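 also: 0% = Zta with DMSO and 100% = wells lacking Zta protein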
EBNA1 counter: counter-screen for ZTA inhibitors: EBNA-1 DNA binding inhibition; shares compounds with ZTA counter; fluorescence polarization; inhibition, % at 14.8 µM; 320 tested, under 10 active
An asterisk follows results filed as active. This is a sample that favours compounds with a hit; in the whole collection about 2.1% have one here. Unless noted, no rule for the calls is given here.

Results for NC(N)=Nc1ccc2[nH]c3c(c2c1)C[C@@]1(O)[C@H]2Cc4ccc(O)c5c4[C@@]1(CCN2CC1CC1)C3O5 (stereo not given in full) ?
PABP1 MLLE inh: -5

Results for Cc1c(OC(=O)N(C)C)ccc2c1O/C(=C\c1ccco1)C2=O ?
HCV NS3 hel inh: 59*; PABP polyA inh: 16; eIF4H inh: 26; PABP1 MLLE inh: 10; NS3 hel confirm: -5; DNA FID counter: -17

How did O=C1NC(=O)C(=Cc2ccc(Sc3ccccc3)o2)C(=O)N1 do in these assays?
EBNA-1 inh: 5; HCV NS3 hel inh: 9; ZTA counter: 5; PABP polyA inh: inconclusive; eIF4H inh: inconclusive; PABP1 MLLE inh: 14

How did CCN1C(=O)N(CC)C(=O)C2(Cc3ccccc3N3CCN(c4ccccc4)CC32)C1=O (stereo not given) do in these assays?
EBNA-1 inh: -9; HCV NS3 hel inh: 45*; ZTA counter: -12; PABP polyA inh: 7; eIF4H inh: 5; PABP1 MLLE inh: 9; NS3 hel confirm: -20; DNA FID counter: -32

How did CCN(CC)c1ccc(N=Cc2c(O)n(Cc3ccco3)c(=O)[nH]c2=O)cc1 do in these assays?
EBNA-1 inh: -7; HCV NS3 hel inh: 37*; ZTA counter: 37*; PABP polyA inh: inconclusive; eIF4H inh: inconclusive; PABP1 MLLE inh: -51; NS3 hel confirm: 4; DNA FID counter: -2; Zta DNA confirm: 4; EBNA1 counter: -10

What do the screens show for `Cc1ccc(N2C(=O)NC(=O)/C(=C\c3cc(C)n(-c4cc(C(=O)O)cc(C(=O)O)c4)c3C)C2=O)cc1`?
EBNA-1 inh: -5; HCV NS3 hel inh: 19; ZTA counter: 20; PABP polyA inh: 21; eIF4H inh: 44; PABP1 MLLE inh: 8

How did CC(C)c1ccc(-n2c(O)c(C=NC(CCS(C)=O)C(=O)O)c(=O)[nH]c2=S)cc1 (stereo not given) do in these assays?
EBNA-1 inh: -8; HCV NS3 hel inh: 40*; ZTA counter: 1; PABP polyA inh: -2; eIF4H inh: 9; PABP1 MLLE inh: -5; NS3 hel confirm: -8; DNA FID counter: 12

How did [Cl][Pt+2][Cl].[NH-]C1CCCCC1[NH-] (stereo not given) do in these assays?
EBNA-1 inh: -1; ZTA counter: 7; PABP1 MLLE inh: -114

What do the screens show for `O=C1NC(=O)N(c2ccc(Cl)cc2)C(=O)/C1=C\c1ccc(Sc2nc3ccccc3[nH]2)o1`?
EBNA-1 inh: 5; HCV NS3 hel inh: 44*; ZTA counter: -3; PABP polyA inh: inconclusive; eIF4H inh: inconclusive; PABP1 MLLE inh: -149; NS3 hel confirm: 76*; DNA FID counter: -7

Results for O=C(N/N=C/c1c(O)n(CCC2=CCCCC2)c(=S)[nH]c1=O)c1ccccc1 ?
EBNA-1 inh: 3; HCV NS3 hel inh: 40*; ZTA counter: 13; PABP polyA inh: -6; eIF4H inh: inconclusive; PABP1 MLLE inh: -61; NS3 hel confirm: 99*; DNA FID counter: 4; FID counter DR: >79

Results for O=C(c1cccnc1)N1Cc2ccccc2-n2nncc2C1 ?
PABP1 MLLE inh: 3

How did COc1ccc(OC)c(N2C(=O)/C(=C/c3ccco3)C(=O)NC2=S)c1 do in these assays?
EBNA-1 inh: 103*; HCV NS3 hel inh: 44*; ZTA counter: 75*; PABP polyA inh: 68*; eIF4H inh: 63*; NS3 hel confirm: 104*; DNA FID counter: 62*

How did COc1ccc(CC(=O)Nc2ccc3c(C(F)(F)F)cc(=O)oc3c2)cc1OC do in these assays?
EBNA-1 inh: -1; HCV NS3 hel inh: 59*; ZTA counter: 8; PABP polyA inh: -4; eIF4H inh: 6; PABP1 MLLE inh: 3; NS3 hel confirm: -13; DNA FID counter: -21

Results for CCc1ccc(N2C(=O)NC(=O)/C(=C\c3cc(C)n(-c4cc(C(=O)O)cc(C(=O)O)c4)c3C)C2=O)cc1 ?
EBNA-1 inh: -7; HCV NS3 hel inh: 40*; ZTA counter: 37*; PABP polyA inh: 16; eIF4H inh: 44; PABP1 MLLE inh: 4; NS3 hel confirm: -5; DNA FID counter: 5; Zta DNA confirm: 28; EBNA1 counter: -8

What do the screens show for `CN1C(=O)/C(=C\c2ccc(N3CCCCCC3)cc2)C(=O)NC1=S`?
EBNA-1 inh: -7; HCV NS3 hel inh: -2; ZTA counter: -12; PABP polyA inh: 9; eIF4H inh: -1; PABP1 MLLE inh: -66

How did O=C(O)CC1OCC=C2CN3CCC45C6=CC(=O)C(=O)C([N+](=O)[O-])=C6NC4C1C2CC35 (stereo not given) do in these assays?
EBNA-1 inh: -19; HCV NS3 hel inh: 19; ZTA counter: 41*; PABP polyA inh: 4; eIF4H inh: 11; PABP1 MLLE inh: 9; NS3 hel confirm: -16; DNA FID counter: 17; Zta DNA confirm: 67*; EBNA1 counter: -2

How did COC(=O)C1=C(c2c(C)noc2C)C[C@@H]2CC[C@H]1N2C(=O)NCCO do in these assays?
ZTA counter: 7; PABP1 MLLE inh: -2

What do the screens show for `CCCCN1C(=O)/C(=C/c2ccc(N3CCCCCC3)cc2)C(=O)NC1=S`?
EBNA-1 inh: 3; HCV NS3 hel inh: 39*; ZTA counter: 13; PABP polyA inh: -7; eIF4H inh: 55; NS3 hel confirm: 29; DNA FID counter: 0

Results for Cn1cc(C(=O)OCC(=O)Nc2ccccc2)c2ccccc21 ?
ZTA counter: -2; PABP1 MLLE inh: 7

What do the screens show for `O=c1[nH]c(=O)n(CCc2ccccc2)c(O)c1C=NCc1ccc2c(c1)OCO2`?
EBNA-1 inh: 31*; HCV NS3 hel inh: -5; ZTA counter: -4; PABP polyA inh: 5; eIF4H inh: -18; PABP1 MLLE inh: -11; EBNA-1 inh conf: 46*; ZTA counter trip: -6
